Rad51 HR inh – blocks human Rad51 in homologous recombination; AID 1385; hRad51 DNA strand exchange, fluorescence dequenching; inhibition, % at 10 µM; hit rate 0.085% among 200,000;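 active = inhibition above 40% at the single screening dose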;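 also: 0% = DMSO control wells and 100% = blanks with heterologous ssDNA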
Target sequence (Q06609 whole entry, looked up): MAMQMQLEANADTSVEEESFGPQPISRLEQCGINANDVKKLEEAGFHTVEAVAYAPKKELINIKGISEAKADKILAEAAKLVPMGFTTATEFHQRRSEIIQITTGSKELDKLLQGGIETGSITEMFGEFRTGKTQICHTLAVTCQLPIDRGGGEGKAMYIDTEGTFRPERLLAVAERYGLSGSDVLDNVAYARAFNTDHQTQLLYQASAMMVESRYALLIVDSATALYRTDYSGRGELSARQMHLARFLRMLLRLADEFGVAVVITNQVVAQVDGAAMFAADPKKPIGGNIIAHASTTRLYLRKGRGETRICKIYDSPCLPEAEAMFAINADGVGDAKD
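Material: hRad51 filaments on single-stranded DNA; Reagent: Donor/quencher-labelled 47-bp dsDNA substrate; Compound: 10 µM final, single point; Schedule: 37 °C 15-min filament assembly, 30-min compound preincubation, 15-min exchange; Technique: FRET fluorescence, excitation 485 nm, emission 520 nm; Benchmarks: control wells and blank wells on each plate.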
Wee1 degr inh – human Wee1 degradation inhibition, primary screen; HeLa Luc-Wee1K328M stability, luciferase luminescence; 100% = proteasome inhibitor MG132 effect; reporter increase, % at 5 µM; hit rate 1.2% among 220,000; P30291; AID 1321;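 active = activation above the mean of all tested compounds plus 3 SD, set per screening run, cut at about 8.8% in these data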;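 also: cells exposed to compound for 20 h before luminescence read; 0% = DMSO alone and 100% = MG132 at 30 µM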
Arbovirus anti – arbovirus infection inhibition; inhibition, % at 10 µM; arbovirus infection cell-based antiviral screen; hit rate 0.37% among 200,000; in the data active = inhibition above about 30%
Lmaj promast – Leishmania major promastigote growth inhibition; Leishmania major promastigotes, resazurin fluorescence viability; inhibition, % at 10 µM; hit rate 9% among 200,000; AID 1063;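 also: promastigotes grown with compound for 44 hours at 28 °C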
PKD1 kinase inh – PKD1 (human) kinase inhibition; PKD1 kinase fluorescence polarization assay; inhibition, % (concentration not given with the values); AID 797; hit rate 0.056% among 200,000; Q15139
CHOP inh – CHOP inhibition in unfolded protein response; inhibition, % at 10 µM; AID 2732; CHO-K1 CHOP-promoter luciferase, tunicamycin-induced, 15-18 h; hit rate 3.8% among 220,000;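 active = compounds that reduced the stress-induced luciferase reporter signal by more than about 70% of percent inhibition, limit read from the data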;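 also: 0% = tunicamycin plus vehicle and 100% = wells without tunicamycin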
* marks the source's active call; other numbers are inactive results; · = not tested or not shown. Only some compounds are listed: those with a hit (about 12% of all), similar ones and a draw of the others. Rule as the data show it, unless noted: active = inhibition above about 50%; inactive = the rest.

SMILES	Rad51 HR inh	Wee1 degr inh	Arbovirus anti	Lmaj promast	PKD1 kinase inh	CHOP inh
CN(C)S(=O)(=O)c1cccc(-c2nnc3n2CCCCC3)c1	31.2	2.3	·	·	·	22.2
CCCc1c(C(=O)NNc2cccc(Cl)c2)cnn1-c1ccccc1	12.8	-0.1	·	·	·	5.0
Cc1ccccc1NS(=O)(=O)c1cc(C(=O)NCCSC2CCCCC2)ccc1C	-4.4	-1.9	-26.6	99.8*	11.2	71.9*
Cc1ccc(NC(=O)CCC(=O)OCC(=O)c2ccc(-c3ccccc3)cc2)cc1	-2.3	-2.3	3.6	-8.3	8.1	85.1*
COc1ccccc1CC(=O)Nc1ccc2c(c1)C(=O)NC2=O	-6.0	-1.8	-3.5	100.2*	8.8	26.5
CC(=O)Nc1cccc(NC(=O)c2c(-c3c(Cl)cccc3Cl)noc2C)c1	5.7	-0.2	-2.9	1.7	-11.9	-0.3
COc1cccc(CN2CCN(Cc3nc(C(C)C)cs3)CC2CCO)c1 (stereo unspecified)	2.7	-2.8	11.8	-4.3	-1.9	1.3
CCCn1c(C)nc2c(c1=O)c1nc3ccccc3nc1n2CCc1ccccc1	·	4.8	·	3.1	-0.6	·
CC1CCN(S(=O)(=O)c2csc(C(=O)Nc3ccccc3)c2)CC1	1.4	-2.2	1.4	-0.1	-1.1	76.6*
CCOC(=O)c1cc2c(=O)n3ccccc3nc2n(C(C)C)c1=NC(=O)c1c(-c2ccccc2Cl)noc1C	5.9	2.2	-12.9	87.5*	1.0	10.8
CCNc1nc(NC(C)(C)C)nc(SCC(N)=O)n1	-3.5	-3.1	-3.0	6.2	-7.2	8.9
COc1c(Br)cc(Br)cc1/C=N/NC(=O)c1ccncc1	4.3	-1.2	-6.6	6.6	1.3	22.9
CCOc1cc(S(=O)(=O)N2CC=C(c3ccc(F)cc3)CC2)c(OCC)cc1-n1cnnn1	-4.2	0.3	-23.2	61.7*	-2.4	·
O=C(NC(=S)Nc1ccccn1)c1cncc(Br)c1	·	3.8	-1.9	-4.0	9.8	-20.1
CCNc1nc(SCCOc2ccc(Cl)cc2Cl)nc(N(C)C)n1	24.6	-0.6	30.2*	56.3*	-3.2	91.0*
O=C(CCN1CCOCC1)N/N=C/c1cc(Br)cc(Br)c1O	4.9	-0.1	-1.6	-0.5	-4.5	46.1
CC(C)(C)C(=O)NC(=S)NNC(=O)c1sc2ccccc2c1Cl	·	-1.0	-36.8	23.8	-4.0	110.1*
Cc1ccc(F)c(NC(=O)/C(C#N)=C(\O)c2ccc(C(C)(C)C)cc2)c1	2.1	2.3	15.2	0.1	-4.7	-3.4
CCCCCc1cc(=O)oc2c(C(CCN3CCCC(C)C3)c3ccc(N(C)C)cc3)c(OC)cc(OC)c12 (stereo unspecified)	5.7	·	·	·	·	84.0*
CCCSc1cc(NCCOC(=O)CCC)c([N+](=O)[O-])c2nonc12	4.5	-1.3	-12.4	1.9	1.9	68.0
Cn1c(CS(=O)Cc2c(Cl)cccc2Cl)nnc1SCc1c(Cl)cccc1Cl (stereo unspecified)	8.0	0.0	0.9	-5.4	6.4	1.0
O=S1(=O)Nc2c(ccc3cccnc23)-c2ccccc21	·	-0.3	-34.3	99.4*	8.9	·
CC(C)CC(C(=O)NC1CCCC1)N(Cc1ccc2c(c1)OCO2)C(=O)c1snc(C(N)=O)c1N (stereo unspecified)	0.3	2.5	-17.0	28.0	7.4	80.8*
Oc1ccc(-c2cn3c(n2)SCC3)cc1	0.2	0.4	-3.0	-0.3	-5.7	12.7
Cc1ccccc1OCc1nc2ccccc2c(=O)n1/N=C/c1c[nH]c2ccccc12	13.1	2.1	0.7	1.6	6.4	88.0*
SMILES	Rad51 HR inh	Wee1 degr inh	Arbovirus anti	Lmaj promast	PKD1 kinase inh	CHOP inh
O=S(=O)(Nc1cccc2cccnc12)c1ccc(S(=O)(=O)N2CCCC2)cc1	2.0	1.0	-35.1	99.2*	6.5	-33.5
CC1(C)CC(=O)C2=C(C1)OC(N)=C(C#N)C2c1cn(-c2ccccc2)nc1-c1ccccc1 (stereo unspecified)	·	-2.7	-15.8	89.8*	-7.2	12.2
C/C=C/c1ccc(OCCCCOc2ccccc2C(C)=O)c(OC)c1	14.3	-0.4	35.7*	-3.2	3.4	60.7
O=C(Nc1ccc(F)cc1)c1ccccc1NS(=O)(=O)N1CCCC1	·	-1.4	19.2	-3.2	-1.9	37.6
Nc1nc(Nc2ccccc2Cl)cc(=O)[nH]1	-10.0	-3.9	·	·	·	-6.0
O=C(NNC(=O)c1cc2cc(OC(F)(F)F)ccc2[nH]1)c1cccc(C(F)(F)F)c1	·	1.9	·	·	·	5.0
O=C(c1ccccc1-c1ncc[nH]1)N1CCc2c([nH]c3ccccc23)C1c1ccccn1 (stereo unspecified)	·	5.7	4.2	9.9	1.3	4.1
O=C(c1ccc(F)cc1)C(CCCCCC(CN1CCOCC1)C(=O)c1ccc(F)cc1)CN1CCOCC1 (stereo unspecified)	3.0	1.0	-6.1	98.9*	-2.3	42.1
CCOC(=O)c1oc2ccc(CNCCO)c(Cl)c2c1C	-15.4	-2.4	-1.6	96.7*	-5.8	16.6
O=C(Cc1c[nH]c2ccccc12)Nc1ccc(N2CCOCC2)cc1	-4.7	-0.7	11.1	8.2	-4.0	-1.4
N=c1ccn2c(n1)OC1[C@@H](O)[C@@H](CO)O[C@H]12 (stereo partly specified)	·	·	·	·	·	16.1
CCN(CC)S(=O)(=O)c1ccc(C2=NOC3(C2)N(C)c2ccccc2C3(C)C)cc1 (stereo unspecified)	0.9	-3.0	4.2	83.5*	-12.9	22.6
O=C(NCc1ccncc1)c1ccc(Cl)c(S(=O)(=O)N2CCCCC2)c1	8.3	3.2	4.2	2.4	4.8	14.1
CCC(C)N(NC(C)=O)c1nc(Cl)nc(NC(C)C)n1 (stereo unspecified)	1.4	-3.1	1.7	-0.9	-8.0	-8.6
CN1/C(=C\C=Nc2ccc3ccccc3c2)C(C)(C)c2ccccc21	-25.9	-1.5	23.9	88.2*	-12.0	46.2
C[C@H]1C=C(C(=O)NCc2ccccc2)O[C@@H](OCc2ccc(CO)cc2)C1	·	0.0	1.2	-0.1	3.2	22.2
c1ccc(CN2CCN(CCOCCOc3cccc4ccccc34)CC2)cc1	-9.2	-1.5	1.3	14.0	-5.6	25.0
CCN(CC)S(=O)(=O)c1cc(OC)c(Cl)cc1OC	·	-1.4	-6.7	-2.8	-8.1	7.6
CC(Sc1nc2ccccc2n1C)C(=O)NC(c1ccccc1)c1ccccc1 (stereo unspecified)	2.4	1.5	2.3	99.8*	-2.5	5.6
CCN(CC)c1ccc(NC(=O)c2cccc(C)c2)cc1S(=O)(=O)Nc1ccccc1OC	6.4	3.2	8.3	96.9*	1.6	14.6
CC(C)OC(=O)c1cc2c(ccn2C)n1CC(=O)N1CCC(Cc2ccccc2)CC1	-9.3	0.3	-20.9	14.6	-0.4	70.2*
O=C(Cc1nc2ccccc2[nH]1)c1ccc(Br)cc1	-10.0	0.8	12.7	96.3*	-6.9	-31.2
Cc1cccc(NC(=O)CCc2ccc(S(=O)(=O)NC3CCCCC3)cc2)c1	-7.1	-0.1	-6.6	-1.5	-4.7	72.5*
CCN1CCN(CCOc2ccc(Br)cc2C)CC1	2.4	-2.5	-28.1	93.4*	1.2	-7.4
COc1ccc(OCCNS(=O)(=O)c2ccc3oc4ccccc4c3c2)cc1	-2.3	-1.5	12.7	-3.5	2.1	28.4

High-throughput results as filed in PubChem.
